# Reference: ChEMBL document CHEMBL3526056, “Characterization of in vitro glucuronidation clearance of a range of drugs in human kidney microsomes: comparison with liver and intestinal glucuronidation and impact of albumin” (Drug Metab Dispos, 2012)
# Experiments:
# [1] = Clearance in iv dosed human; type: ADME, organism-based; conditions: in vivo
# [2] = Fraction unbound in human kidney microsomes at 1 uM after 30 to 60 mins by LC-MS/MS analysis; type: ADME
# [3] = tested on: Liver microsome; experiment: Fraction unbound in human liver microsomes at 1 uM after 30 to 60 mins by LC-MS/MS analysis in presence of 1% bovine serum albumin; type: ADME; conditions: microsomes, 1 µM
# [4] = biological target: T1, UDP-glucuronosyltransferase 1A3 (Homo sapiens, UniProt P35503); experiment: Ratio of UGT1A3-mediated unbound intrinsic glucuronidation clearance in human kidney microsomes to UGT1A3-mediated unbound intrinsic glucuronidation clearance in human liver microsomes at 1 uM in presence of 1% bovine serum albumin; type: ADME
# T1 sequence (P35503 whole entry): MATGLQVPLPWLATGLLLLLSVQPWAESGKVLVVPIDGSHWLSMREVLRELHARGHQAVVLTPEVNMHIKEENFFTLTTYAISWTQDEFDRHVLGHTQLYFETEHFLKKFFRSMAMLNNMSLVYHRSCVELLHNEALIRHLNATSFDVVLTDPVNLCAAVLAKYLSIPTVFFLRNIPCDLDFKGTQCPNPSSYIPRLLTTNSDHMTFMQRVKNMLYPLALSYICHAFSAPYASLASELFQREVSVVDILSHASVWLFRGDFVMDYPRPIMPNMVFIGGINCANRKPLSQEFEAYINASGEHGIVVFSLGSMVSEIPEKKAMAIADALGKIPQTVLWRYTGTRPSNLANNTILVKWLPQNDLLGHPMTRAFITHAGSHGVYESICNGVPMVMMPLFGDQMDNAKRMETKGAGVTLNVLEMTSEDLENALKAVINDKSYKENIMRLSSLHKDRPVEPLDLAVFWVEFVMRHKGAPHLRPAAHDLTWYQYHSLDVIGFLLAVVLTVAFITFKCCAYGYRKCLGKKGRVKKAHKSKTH
# Summary of the method: (§1)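 Ratios of mean unbound CLint,UGT, each scaled per g tissue, between pooled liver, kidney and intestinal microsomes. Values come from 1 μM substrate-depletion assays in pH 7.1 phosphate at 37°C, run with or without BSA (1% for acids, 2% for bases/neutral drugs). Corrected for nonspecific binding. Kidney and liver n = 3; intestine n = 1; each in duplicate.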
# [5] = biological target: T1, UDP-glucuronosyltransferase 1A3; experiment: Drug metabolism in human kidney microsomes assessed as UGT1A3-mediated unbound intrinsic glucuronidation clearance at 1 uM after 30 to 60 mins by LC-MS/MS analysis; type: ADME
# Summary of the method: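 Pooled human kidney microsomes (8 donors), alamethicin-activated. […] Started with cofactor (5 mM in incubation) and run 30–60 min. Parent depletion measured by LC-MS/MS; single-exponential k; corrected by equilibrium-dialysis fu,inc. Duplicates, three occasions.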
# [6] = Ratio of unbound intrinsic glucuronidation clearance in human kidney microsomes in presence of 1% bovine serum albumin to unbound intrinsic glucuronidation clearance in human kidney microsomes in absence of bovine serum albumin; type: ADME, microsome
# Summary of the method: (§2)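 Unbound intrinsic glucuronidation clearance measured by parent-drug depletion in intestinal or kidney microsomes, once with 1% BSA and once without, under otherwise matched conditions (1 μM drug, pH 7.1 phosphate, 5 mM cofactor, 37°C). Each value was corrected for fu,inc. The ratio is the mean clearance with BSA over the mean without.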
# [7] = biological target: T1, UDP-glucuronosyltransferase 1A3; experiment: Drug metabolism in human intestinal microsomes assessed as UGT1A3-mediated unbound intrinsic glucuronidation clearance at 1 uM after 30 to 60 mins by LC-MS/MS analysis; type: ADME, Intestine
# [8] = tested on: Liver microsome; experiment: Ratio of unbound intrinsic glucuronidation clearance in human liver microsomes in presence of 1% bovine serum albumin to unbound intrinsic glucuronidation clearance in human liver microsomes in absence of bovine serum albumin; type: ADME
# Summary of the method: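 Ratio of mean unbound CLint,UGT in pooled human liver microsomes with 1% BSA to that without BSA. Both come from 1 μM depletion assays at 37°C in pH 7.1 phosphate buffer, with parent drug measured by LC-MS/MS. BSA runs were quenched in double-volume ice-cold acetonitrile. Each condition was corrected by its own equilibrium-dialysis fu,inc. n = 3, duplicates.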
# [9] = Unbound intrinsic glucuronidation clearance in human intestinal microsomes at 1 uM after 30 to 60 mins by LC-MS/MS analysis in presence of UDP-glucuronosyltransferase; type: ADME, Intestine, Microsome
# Summary of the method: (§3)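 Alamethicin-activated pooled microsomes (HLM 150 donors; HKM 8; HIM 18). Drug at 1 μM final, preincubated 5 min at 37°C in 0.1 M phosphate pH 7.1 with 3.45 mM MgCl2, 1.15 mM EDTA, 115 μM saccharic acid lactone. Started with […] cofactor (5 mM final), 30–60 min. Cofactor-free controls. Parent depletion by LC-MS/MS, single-exponential k. Corrected by HLM-dialysis fu,inc. Duplicates; n=3 (HIM n=1).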
# [10] = biological target: T1, UDP-glucuronosyltransferase 1A3; experiment: Ratio of UGT1A3-mediated unbound intrinsic glucuronidation clearance in human kidney microsomes to UGT1A3-mediated unbound intrinsic glucuronidation clearance in human liver microsomes at 1 uM; type: ADME; summary of the method: as §1
# [11] = Unbound intrinsic glucuronidation clearance in human kidney microsomes at 1 uM after 30 to 60 mins by LC-MS/MS analysis in presence of UDP-glucuronosyltransferase and 1% bovine serum albumin; type: ADME, microsome
# [12] = Unbound intrinsic glucuronidation clearance in human kidney microsomes at 1 uM after 30 to 60 mins by LC-MS/MS analysis in presence of UDP-glucuronosyltransferase; type: ADME, microsome; summary of the method: as §3
# [13] = biological target: T1, UDP-glucuronosyltransferase 1A3; experiment: Ratio of UGT1A3-mediated unbound intrinsic glucuronidation clearance in human kidney microsomes to UGT1A3-mediated unbound intrinsic glucuronidation clearance in human intestinal microsomes at 1 uM in presence of 1% bovine serum albumin; type: ADME; summary of the method: as §1
# [14] = Glucuronidation clearance in human liver microsomes; type: ADME
# [15] = biological target: T1, UDP-glucuronosyltransferase 1A3; experiment: Ratio of UGT1A3-mediated unbound intrinsic glucuronidation clearance in human kidney microsomes to UGT1A3-mediated unbound intrinsic glucuronidation clearance in human intestinal microsomes at 1 uM; type: ADME; summary of the method: as §1
# [16] = biological target: T1, UDP-glucuronosyltransferase 1A3; experiment: Drug metabolism in human liver microsomes assessed as UGT1A3-mediated unbound intrinsic glucuronidation clearance at 1 uM after 30 to 60 mins by LC-MS/MS analysis; type: ADME
# [17] = Glucuronidation clearance in human liver microsomes in presence of bovine serum albumin; type: ADME
# [18] = tested on: Liver microsome; experiment: Fraction metabolized glucuronidation in human liver microsomes in presence of UDP-glucuronosyltransferase; type: ADME
# [19] = Ratio of unbound intrinsic glucuronidation clearance in human intestinal microsomes in presence of 1% bovine serum albumin to unbound intrinsic glucuronidation clearance in human intestinal microsomes in absence of bovine serum albumin; type: ADME, Intestine, Microsome; summary of the method: as §2
# [20] = biological target: T1, UDP-glucuronosyltransferase 1A3; experiment: Ratio of UGT1A3-mediated unbound intrinsic glucuronidation clearance in human intestinal microsomes to UGT1A3-mediated unbound intrinsic glucuronidation clearance in human liver microsomes at 1 uM in presence of 1% bovine serum albumin; type: ADME; summary of the method: as §1
# [21] = biological target: T1, UDP-glucuronosyltransferase 1A3; experiment: Drug metabolism in human kidney microsomes assessed as UGT1A3-mediated unbound intrinsic glucuronidation clearance at 1 uM after 30 to 60 mins by LC-MS/MS analysis in presence of 1% bovine serum albumin; type: ADME
# [22] = tested on: Liver microsome; experiment: Unbound intrinsic glucuronidation clearance in human liver microsomes at 1 uM after 30 to 60 mins by LC-MS/MS analysis in presence of UDP-glucuronosyltransferase and 1% bovine serum albumin; type: ADME
# [23] = Fraction unbound in human liver microsomes at 1 uM after 30 to 60 mins by LC-MS/MS analysis; type: ADME
# [24] = Fraction unbound in human plasma
# [25] = biological target: T1, UDP-glucuronosyltransferase 1A3; experiment: Drug metabolism in human liver microsomes assessed as UGT1A3-mediated unbound intrinsic glucuronidation clearance at 1 uM after 30 to 60 mins by LC-MS/MS analysis in presence of 1% bovine serum albumin; type: ADME
# [26] = Fraction unbound in human intestinal microsomes at 1 uM after 30 to 60 mins by LC-MS/MS analysis; type: ADME, Intestine, Microsome
# [27] = tested on: Liver microsome; experiment: Fraction metabolized glucuronidation in human liver microsomes in presence of UDP-glucuronosyltransferase and bovine serum albumin; type: ADME
# [28] = Unbound intrinsic glucuronidation clearance in human intestinal microsomes at 1 uM after 30 to 60 mins by LC-MS/MS analysis in presence of UDP-glucuronosyltransferase and 1% bovine serum albumin; type: ADME, Intestine, Microsome
# [29] = tested on: Liver microsome; experiment: Unbound intrinsic glucuronidation clearance in human liver microsomes at 1 uM after 30 to 60 mins by LC-MS/MS analysis in presence of UDP-glucuronosyltransferase; type: ADME; summary of the method: as §3
# [30] = biological target: T1, UDP-glucuronosyltransferase 1A3; experiment: Drug metabolism in human intestinal microsomes assessed as UGT1A3-mediated unbound intrinsic glucuronidation clearance at 1 uM after 30 to 60 mins by LC-MS/MS analysis in presence of 1% bovine serum albumin; type: ADME, Intestine
# [31] = biological target: T1, UDP-glucuronosyltransferase 1A3; experiment: Ratio of UGT1A3-mediated unbound intrinsic glucuronidation clearance in human intestinal microsomes to UGT1A3-mediated unbound intrinsic glucuronidation clearance in human liver microsomes at 1 uM; type: ADME; summary of the method: as §1
compound,measurement,setting,value
CCCc1nc2c(C)cc(-c3nc4ccccc4n3C)cc2n1Cc1ccc(-c2ccccc2C(=O)O)cc1,clearance,[1],12.3 mL/min/kg
same,fraction unbound at 1 µM,[2],0.48
same,Fu,[3],0.07
same,Ratio,[4],0.028
same,CL free,[5],0.124 mL/min/g
same,Ratio,[6],1.6
same,CL free,[7],0.438 mL/min/g
same,Ratio,[8],1.6
same,CL free,[9],21.3 µL/min/mg
same,Ratio,[10],0.04
same,CL free,[11],34.3 µL/min/mg
same,CL free,[12],9.72 µL/min/mg
same,Ratio,[13],0.233
same,CLhep predicted,[14],9.93 mL/min/kg
same,Ratio,[15],0.284
same,CL free,[16],3.08 mL/min/g
same,CLhep predicted,[17],9.93 mL/min/kg
same,Drug metabolism,[18],1
same,Ratio,[19],1.6
same,Ratio,[20],0.119
same,CL free,[21],0.439 mL/min/g
same,CL free,[22],395 µL/min/mg
same,fraction unbound at 1 µM,[23],0.65
same,fraction unbound,[24],0.005
same,CL free,[25],15.8 mL/min/g
same,fraction unbound at 1 µM,[26],0.48
same,Drug metabolism,[27],1
same,CL free,[28],91.4 µL/min/mg
same,CL free,[29],76.9 µL/min/mg
same,CL free,[30],1.88 mL/min/g
same,Ratio,[31],0.142
